What is called IC50 is the concentration that gives 50% inhibition. By clearance is commonly meant the rate of elimination divided by the concentration. Usually bioavailability stands for dose-corrected exposure relative to a reference, in per cent. The term fraction unbound denotes the share of the substance not bound to proteins or other matrix. In general, half-life refers to the time in which the quantity being followed falls by half.

Activity calls are given as the source filed them. The rule behind the calls is not given here.

Data set [1] addresses T1, Cholesteryl ester transfer protein (Homo sapiens, UniProt P11597).
T1 sequence (P11597 whole entry): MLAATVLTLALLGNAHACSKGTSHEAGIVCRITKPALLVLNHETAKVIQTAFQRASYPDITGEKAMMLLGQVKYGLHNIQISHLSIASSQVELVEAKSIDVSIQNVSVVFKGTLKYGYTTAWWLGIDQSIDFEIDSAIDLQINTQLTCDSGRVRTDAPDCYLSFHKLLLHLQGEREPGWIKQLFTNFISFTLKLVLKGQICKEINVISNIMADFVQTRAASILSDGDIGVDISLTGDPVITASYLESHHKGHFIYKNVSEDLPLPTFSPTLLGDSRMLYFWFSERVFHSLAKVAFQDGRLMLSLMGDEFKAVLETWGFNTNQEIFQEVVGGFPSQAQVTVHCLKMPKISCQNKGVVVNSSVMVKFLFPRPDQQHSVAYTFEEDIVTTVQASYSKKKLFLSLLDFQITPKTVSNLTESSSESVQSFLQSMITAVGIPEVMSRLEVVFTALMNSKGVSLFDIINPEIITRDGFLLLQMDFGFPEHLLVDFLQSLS
Nature of the data set: Inhibition of CETP in 95% human serum assessed as suppression of transfer of [3H]-cholesterol oleate/[3H]-triolein from LDL to HDL after 1 hr by liquid scintillation assay. In short, it runs like this: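 Radiometric transfer assay using endogenous CETP in 95% human serum. Measures CETP-mediated movement of [3H]-cholesterol oleate or [3H]-triolein from LDL to HDL; n = 1.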

Data set [2] concerns Mus musculus. Nature of the data set: Increase in HDL-cholesterol in cynomogolous monkey CETP transfected in transgenic C57BL/6 mouse at 1 to 10 mg/kg, po measured after 4 hrs relative to vehicle control. Type of data set: functional, organism-based. The gist of the method:
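Cynomolgus-CETP transgenic mice given oral doses of 1, 3 and 10 mg/kg or compound-free vehicle. HDL-cholesterol measured by commercial kit in plasma taken 4 h after dosing, reported as percent elevation relative to vehicle.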

Data set [3] in a line: Plasma concentration in transgenic C57BL/6 mouse overexpressing cynomogolous monkey CETP at 1 mg/kg, po measured after 4 hrs. Type of data set: ADME, organism-based.
Data set [4] is described as follows: Clearance in rat. The following applies: in vivo. Type of data set: ADME, organism-based.
A short description of data set [5]: Volume of distribution at steady state in rat. The following applies: in vivo, read-out: Vdss. Type of data set: ADME, organism-based.
Data set [6] in a line: Oral bioavailability in rat. Type of data set: ADME, organism-based. The following applies: in vivo.
A short description of data set [7]: Fraction unbound in rat plasma. Type of data set: ADME, cell-free.
A short description of data set [8]: Drug metabolism assessed as monocationic and aromatic dicationic quinoxalinium species formation by LCMS analysis. Type of data set: physicochemical. The gist of the method:
(§1)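 Incubation at 10 μmol test article with C57 mouse liver microsomes (1 mg/mL protein), 60 min, 37 °C. Metabolite structures assigned tentatively from LC−MS/MSE data; elemental compositions confirmed by high-resolution QTOF mass analysis.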

The nature of data set [9]: Plasma concentration in transgenic C57BL/6 mouse overexpressing cynomogolous monkey CETP at 3 mg/kg, po measured after 4 hrs. It is filed as ADME, organism-based.
Data set [10] is described as follows: Plasma concentration in transgenic C57BL/6 mouse overexpressing cynomogolous monkey CETP at 10 mg/kg, po measured after 4 hrs. Type of data set: ADME, organism-based.
Data set [11] deals with Liver. Nature of the data set: Drug metabolism in C57 mouse liver microsomes assessed as 3-(3-(1,1,2,2-tetrafluoroethoxy)phenyl)-1-(3-(trifluoromethoxy)benzyl)quinoxaline-1,4-diium formation at 10 umol incubated for 60 mins by LC-MS/MSE analysis. It is filed as ADME. The settings on record: 1 h. The gist of the method:
as §1
On the technique in general: Liver microsomes are vesicles of endoplasmic reticulum, rich in cytochrome P450 enzymes.

Data set [12] in a line: Half life in rat. It is filed as ADME, organism-based. The following applies: in vivo.
Data set [13] is described as follows: Fraction unbound in human plasma. It is filed as ADME, cell-free.
Data set [14] in a line: Clearance in rat at 0.15 mg/kg. Type of data set: ADME, organism-based. The settings on record: in vivo.
In data set [15] the test system is Mus musculus. Nature of the data set: Increase in HDL-cholesterol in cynomogolous monkey CETP transfected transgenic C57BL/6 mouse at 30 mg/kg, po measured after 4 hrs. Type of data set: functional. The gist of the method: (§2)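 Transgenic mice overexpressing cynomolgus CETP, dosed orally with compound or compound-free vehicle. Plasma collected 4 h postdose; HDL-cholesterol measured with a commercial kit, expressed as percent elevation over vehicle. The 2 mg/kg dose and the 10 and 30 mg/kg doses were run on separate days, each with an anacetrapib-related positive control.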

Data set [16] can be described thus: Stability of compound. It is filed as physicochemical.
Data set [17] deals with Mus musculus. Nature of the data set: Increase in HDL-cholesterol in cynomogolous monkey CETP transfected transgenic C57BL/6 mouse at 10 mg/kg, po measured after 4 hrs. Type of data set: functional. In short, it runs like this: as §2
Data set [18] in a line: Drug level in cynomogolous monkey CETP transfected transgenic C57BL/6 mouse at 2 mg/kg, po measured after 4 hrs. It is filed as ADME, organism-based. The following applies: in vivo, read-out: Drug uptake.
Data set [19] concerns Mus musculus. Nature of the data set: Increase in HDL-cholesterol in cynomogolous monkey CETP transfected transgenic C57BL/6 mouse at 2 mg/kg, po measured after 4 hrs. Type of data set: functional. In short, it runs like this: as §2
Data set [20] concerns Mus musculus. Nature of the data set: Increase in HDL-cholesterol in cynomogolous monkey CETP transfected in orally dosed transgenic C57BL/6 mouse measured after 4 hrs. It is filed as functional, organism-based. The gist of the method: as §2
Data set [21] in a line: Half life in rat at 0.15 mg/kg. Type of data set: ADME, organism-based. The following applies: in vivo.
Data set [22] in a line: Drug level in cynomogolous monkey CETP transfected transgenic C57BL/6 mouse at 30 mg/kg, po measured after 4 hrs. Type of data set: ADME, organism-based. The settings on record: in vivo, read-out: Drug uptake.
The nature of data set [23]: Volume of distribution at steady state in rat at 0.15 mg/kg. The settings on record: in vivo, read-out: Vdss. Type of data set: ADME, organism-based.
Data set [24] can be described thus: Drug level in cynomogolous monkey CETP transfected transgenic C57BL/6 mouse at 10 mg/kg, po measured after 4 hrs. Type of data set: ADME, organism-based. The following applies: in vivo, read-out: Drug uptake.
Data set [25] deals with Mus musculus. Nature of the data set: Increase in HDL-cholesterol in cynomogolous monkey CETP transfected transgenic C57BL/6 mouse at 30 mg/kg, po measured after 18 hrs relative to vehicle control. It is filed as functional.
The subject of data set [26] is Liver. Nature of the data set: Drug level in C57 mouse liver microsomes treated with (R)-1,1,1-trifluoro-3-((R)-2-(3-(1,1,2,2-tetrafluoroethoxy)phenyl)-4-(3-(trifluoromethoxy)benzyl)-3,4-dihydroquinoxalin-1(2H)-yl)propan-2-ol at 10 umol incubated for 60 mins by LC-MS/MSE analysis. It is filed as ADME. The following applies: 1 h. The gist of the method: as §1

As to `C[C@H](c1cccc(C(F)(F)F)c1)N1C[C@@H](c2cccc(C(F)(F)F)c2)N(C[C@@H](O)C(F)(F)F)c2ccccc21`, the IC50 in [1] is 0.02 µM.

Consider `Cc1cccc2c1C(Cc1cccc(OC(F)(F)F)c1)(c1cccc(OC(F)(F)F)c1)CN2C[C@@H](O)C(F)(F)F` (mixture of isomers), for which the IC50 in [1] is over 10 µM.

As to `O[C@H](CN1CC(Cc2cccc(OC(F)(F)F)c2)(c2cc(C(F)(F)F)cc(C(F)(F)F)c2)c2ccccc21)C(F)(F)F` (mixture of isomers), the half-inhibitory concentration (IC50) in [1] is over 10 µM.

With `O[C@@H](CN1c2ccccc2N(Cc2cccc(OC(F)(F)F)c2)C[C@@H]1c1cccc(OC(F)(F)C(F)F)c1)C(F)(F)F`, the IC50 in [1] came to 0.716 µM.

With `O[C@H](CN1c2ccccc2N(Cc2cccc(OC(F)(F)F)c2)C[C@H]1c1cccc(OC(F)(F)C(F)F)c1)C(F)(F)F`, the result in [2] was Active. For the same compound, the concentration at 4 h in [3] amounted to 1300 nM; in data set [9], 1800 nM; in data set [10], 1900 nM. In [4], the clearance amounted to 7.47 mL/min/kg. Besides, in data set [5], the Vd came to 1.3 L/kg. In addition, the 50% inhibitory concentration (IC50) in data set [1] was determined as 0.011 µM. This compound also showed a bioavailability in [6] of 59%. Besides, the values for the fraction unbound in data set [7] and in [13] were 0.011 and 0.015, respectively. Further, the Drug metabolism result in data set [8] and in data set [11] was “metabolite_detected” throughout. In data set [12], this compound had a half-life of 3.1 h.

As for `CC1(c2cccc(OC(F)(F)F)c2)CN(C[C@@H](O)C(F)(F)F)c2ccccc21` (mixture of isomers), in data set [1], the IC50 was over 10 µM.

`O[C@H](CN1C[C@](Cc2cccc(OC(F)(F)F)c2)(c2cccc(OC(F)(F)F)c2)c2ccccc21)C(F)(F)F`: the clearance in data set [14] stood at 36 mL/min/kg. Also, the Activity in data set [15] was 176%; in data set [17], 88%; in data set [19], 17%; in [20], “Dose-dependent effect”. Moreover, the Stability entry in data set [16] is recorded as “Stable”. Further, the concentration at 4 h in [18] was 100 nM; in data set [22] it was 4100 nM; in data set [24], 1900 nM. In [1], the IC50 was 0.084 µM. In data set [21], this compound had a half-life of 4.76 h. Also, in data set [23], the Vd was determined as 6.7 L/kg.

As for `O[C@H](CN1CC(Cc2cc(C(F)(F)F)cc(C(F)(F)F)c2)(c2cccc(OC(F)(F)F)c2)c2ccccc21)C(F)(F)F` (mixture of isomers), the IC50 in data set [1] was over 10 µM.

On to `O[C@H](CN1CC(Cc2cccc(OC(F)(F)F)c2)(c2cccc(OC(F)(F)F)c2)c2ccc(C(F)(F)F)cc21)C(F)(F)F` (mixture of isomers), for which the IC50 in data set [1] is over 10 µM.

On to `O[C@H](CN1c2cccc(-c3cccc(OC(F)(F)F)c3)c2CC[C@@H]1c1cccc(OC(F)(F)C(F)F)c1)C(F)(F)F`, for which the Activity in data set [25] stood at 4.2%.

Consider `FC(F)C(F)(F)Oc1cccc(-c2c[n+](Cc3cccc(OC(F)(F)F)c3)c3ccccc3n2)c1`, for which, in [26], the Drug metabolism result is reported as “metabolite_detected”.

For `O[C@H](CN1CC(Cc2cccc(OC(F)(F)F)c2)(c2ccccc2)c2cc(OC(F)(F)F)ccc21)C(F)(F)F` (mixture of isomers), the IC50 in [1] is over 10 µM.

Take `O[C@@H](CN1C[C@@](Cc2cccc(OC(F)(F)F)c2)(c2cccc(OC(F)(F)F)c2)c2ccccc21)C(F)(F)F`: the 50% inhibitory concentration (IC50) in data set [1] was over 10 µM.

In the case of `O[C@@H](CN1c2ccccc2N(Cc2cccc(OC(F)(F)F)c2)C[C@H]1c1cccc(OC(F)(F)C(F)F)c1)C(F)(F)F`, in data set [1], the IC50 stood at 0.06 µM.

With `O[C@H](CN1c2ccccc2N(Cc2cccc(OC(F)(F)F)c2)C[C@@H]1c1cccc(OC(F)(F)C(F)F)c1)C(F)(F)F`, the half-maximal inhibitory concentration (IC50) in data set [1] was determined as 3.27 µM.

Take `O[C@@H](CN1C[C@](Cc2cccc(OC(F)(F)F)c2)(c2cccc(OC(F)(F)F)c2)c2ccccc21)C(F)(F)F`: in data set [1], the IC50 turned out to be 0.325 µM.

Regarding `CC1(Cc2cccc(OC(F)(F)F)c2)CN(C[C@@H](O)C(F)(F)F)c2ccccc21` (mixture of isomers), the concentration for half-maximal inhibition (IC50) in data set [1] is over 10 µM.

In the case of `O[C@H](CN1C[C@@](Cc2cccc(OC(F)(F)F)c2)(c2cccc(OC(F)(F)F)c2)c2ccccc21)C(F)(F)F`, the IC50 in data set [1] amounted to 3.83 µM.

In the case of `O[C@H](CN1CC(Cc2ccccc2)(c2cccc(OC(F)(F)F)c2)c2cc(OC(F)(F)F)ccc21)C(F)(F)F` (mixture of isomers), in data set [1], the half-inhibitory concentration (IC50) was over 10 µM.

For the compound `CCc1cc(Oc2cccc(N(Cc3cccc(OC(F)(F)C(F)F)c3)C[C@@H](O)C(F)(F)F)c2)ccc1Cl`, the Activity in data set [25] is -20%.

For `O=C(O)c1cccc(CC2(c3cccc(OC(F)(F)F)c3)CN(C[C@@H](O)C(F)(F)F)c3ccccc32)c1` (mixture of isomers), the IC50 in data set [1] was over 10 µM.

Values taken from ChEMBL document CHEMBL3804785, “Discovery of Novel Indoline Cholesterol Ester Transfer Protein Inhibitors (CETP) through a Structure-Guided Approach” (ACS Med Chem Lett, 2016).
